Consider 14 compounds from ChEMBL document CHEMBL3044531, “Quantitative structure-antifungal activity relationships of some benzohydrazides against Botrytis cinerea” (2007).

What all share (type): functional
Details in all cases: 144 h

The subject of test [1] is Botrytis cinerea. The test is described as follows: Antifungal activity against Botryotinia fuckeliana assessed as radial growth inhibition at 200 ug/mL measured after 6 days. In short, it runs like this:
(§1)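 Radial growth inhibition of B. cinerea on glucose-malt-peptone agar (61 g/L, pH 6.5-7.0) in 9 cm dishes. Compound in acetone added to the medium at final 50-200 μg/mL, with equal acetone in the controls. A 5 mm mycelial disc from an actively growing culture was placed centrally. Growth was followed for 6 days; % inhibition from mean colony diameter versus untreated control. Triplicate, repeated at least three times.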

Test [2] concerns Botrytis cinerea. As to the kind of experiment: Antifungal activity against Botryotinia fuckeliana assessed as radial growth inhibition at 50 ug/mL measured after 6 days. In short, it runs like this: as §1
The test system of test [3] is Botrytis cinerea. As to the kind of experiment: Antifungal activity against Botryotinia fuckeliana assessed as radial growth inhibition at 100 ug/mL measured after 6 days. In short, it runs like this:
as §1

Each structure is given as a SMILES string.

What is called inhibition is how much of the control response was suppressed. `O=C(NN1Cc2ccccc2C1)c1ccccc1F`: the inhibition at 200 µg/mL in the test with Botrytis cinerea [1] was found to be 91%. In the test with Botrytis cinerea [2], the inhibition at 50 µg/mL stood at 42%. In the test on Botrytis cinerea [3], the inhibition at 100 µg/mL was 50%.
Taken in the same sequence, the figures for `O=C(NN(Cc1ccccc1)Cc1ccccc1)c1ccccc1Cl` were 86%, 31% and 42%.
On to `CN(C)NC(=O)c1ccccc1I`, for which the inhibition at 200 µg/mL in the test on Botrytis cinerea [1] was determined as 33%. Further, in the test with Botrytis cinerea [2], the inhibition at 50 µg/mL amounted to 19%. For the same compound, the inhibition at 100 µg/mL in the test with Botrytis cinerea [3] came to 28%.
In the same order, the values of `CN(C)NC(=O)c1ccccc1F` are 32%, 12% and 22%.
Taken in the same sequence, the figures for `CN(C)NC(=O)c1ccccc1Cl` were 33%, 0% and 0%.
As for `O=C(NN(Cc1ccccc1)Cc1ccccc1)c1ccccc1I`, the inhibition at 200 µg/mL in the test on Botrytis cinerea [1] came out at 82%. Moreover, the inhibition at 50 µg/mL in the test on Botrytis cinerea [2] stood at 27%. Further, the inhibition at 100 µg/mL in the test on Botrytis cinerea [3] is 50%.
Regarding `Cc1ccccc1C(=O)NN(Cc1ccccc1)Cc1ccccc1`, the inhibition at 200 µg/mL in the test on Botrytis cinerea [1] came to 88%. Also, the inhibition at 50 µg/mL in the test on Botrytis cinerea [2] is 48%. Besides, the inhibition at 100 µg/mL in the test on Botrytis cinerea [3] was 55%.
In the same order, the values of `O=C(NN1CCCCC1)c1ccccc1F` are 51%, 46% and 51%.
Taken in the same sequence, the figures for `O=C(NN1CCCCC1)c1ccccc1Cl` were 57%, 36% and 40%.
Take `O=C(NN1CCCCC1)c1ccccc1I`: the inhibition at 200 µg/mL in the test on Botrytis cinerea [1] turned out to be 46%. Moreover, the inhibition at 50 µg/mL in the test on Botrytis cinerea [2] came to 33%. Moreover, the inhibition at 100 µg/mL in the test on Botrytis cinerea [3] amounted to 42%.
In the same order, the values of `COc1ccccc1C(=O)NN1CCCCC1` are 51%, 38% and 47%.
Regarding `O=C(NN(Cc1ccccc1)Cc1ccccc1)c1ccccc1` [N',N'-DIBENZYLBENZOHYDRAZIDE], the inhibition at 200 µg/mL in the test with Botrytis cinerea [1] was 44%. In addition, in the test on Botrytis cinerea [2], the inhibition at 50 µg/mL is 10%. For the same compound, in the test with Botrytis cinerea [3], the inhibition at 100 µg/mL turned out to be 42%.
Taken in the same sequence, the figures for `CN(C)NC(=O)c1ccccc1` [N',N'-DIMETHYLBENZOHYDRAZIDE] were 51%, 24% and 45%.
In the same order, the values of `O=C(NN1CCCCC1)c1ccccc1` [N-PIPERIDINOBENZAMIDE] are 45%, 37% and 43%.
